Data as given in ChEMBL document CHEMBL3045565, “Microwave synthesis, characterization and bio-efficacy evaluation of novel chalcone based 6-carbethoxy-2-cyclohexen-1-one and 2H-indazol-3-ol derivatives” (Eur J Med Chem, 2013).
In brackets after ≈: the same amount, converted by molar mass.

Each compound was assayed on Radical scavenging activity (assay: Antioxidant activity assessed as DPPH free radical scavenging activity at 40 ug/mL after 20 min by UV-Vis spectrophotometric analysis). Settings: not given.
Type: functional
In short: (§1)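 DPPH radical scavenging: samples were held at room temperature for 20 min in the dark, and absorbance was read at 517 nm. The control contained DMSO without compound, and methanol was used for baseline correction. Scavenging percentage was calculated from the absorbances.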

| Structure (SMILES) | Activity [%] |
| --- | --- |
| O=[N+]([O-])c1cccc(C2CC(c3ccc(F)cc3)=Cc3n[nH]c(O)c32)c1 (configuration not stated) | 67.9 |
| COc1ccc(C2=Cc3n[nH]c(O)c3C(c3ccc(OC)c(OC)c3)C2)cc1 (configuration not stated) | 65.3 |

The compounds below were run on Radical scavenging activity (assay: Antioxidant activity assessed as DPPH free radical scavenging activity at 400 ug/mL after 20 min by UV-Vis spectrophotometric analysis). Settings: not given.
Type: functional
In short: as §1

| Structure (SMILES) | Activity [%] |
| --- | --- |
| O=[N+]([O-])c1cccc(C2CC(c3ccc(F)cc3)=Cc3n[nH]c(O)c32)c1 (configuration not stated) | 90.9 |
| COc1ccc(C2=Cc3n[nH]c(O)c3C(c3ccc(OC)c(OC)c3)C2)cc1 (configuration not stated) | 90.5 |

Each compound was assayed on Radical scavenging activity (assay: Antioxidant activity assessed as DPPH free radical scavenging activity at 500 ug/mL after 20 min by UV-Vis spectrophotometric analysis). Settings: not given.
Type: functional
In short: as §1

| Structure (SMILES) | Activity [%] |
| --- | --- |
| O=[N+]([O-])c1cccc(C2CC(c3ccc(F)cc3)=Cc3n[nH]c(O)c32)c1 (configuration not stated) | 91.1 |
| COc1ccc(C2=Cc3n[nH]c(O)c3C(c3ccc(OC)c(OC)c3)C2)cc1 (configuration not stated) | 90.8 |

What follows are compounds tested on Dickeya chrysanthemi (assay: Antibacterial activity against Erwinia chrysanthemi ITCC B-40 assessed as as growth inhibition at 100 ug/disk after 24 hr by disk diffusion method). Settings: ITCC B-40, 24 h, read-out: DIZ.
Type: functional
In short: (§2)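 Disk diffusion on nutrient agar. Strains kept on NA slants at 37 °C and subcultured in nutrient broth before testing. A log-phase culture was spread on solidified medium, and sterile disks were loaded with compound from DMSO stock. DMSO served as control, with commercial antibiotics for reference. Plates ran 24 h at 37 °C, and inhibition zones (mm) were read in quadruplicate.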

| Structure (SMILES) | zone of inhibition at 100 µg/disc [mm] |
| --- | --- |
| O=[N+]([O-])c1cccc(C2CC(c3ccc(F)cc3)=Cc3n[nH]c(O)c32)c1 (configuration not stated) | 0 |
| COc1ccc(C2=Cc3n[nH]c(O)c3C(c3ccc(OC)c(OC)c3)C2)cc1 (configuration not stated) | 0 |

Each compound was assayed on Radical scavenging activity (assay: Antioxidant activity assessed as DPPH free radical scavenging activity at 100 ug/mL after 20 min by UV-Vis spectrophotometric analysis). Settings: not given.
Type: functional
In short: as §1

| Structure (SMILES) | Activity [%] |
| --- | --- |
| O=[N+]([O-])c1cccc(C2CC(c3ccc(F)cc3)=Cc3n[nH]c(O)c32)c1 (configuration not stated) | 90.8 |
| COc1ccc(C2=Cc3n[nH]c(O)c3C(c3ccc(OC)c(OC)c3)C2)cc1 (configuration not stated) | 91.4 |

These compounds were tested on Radical scavenging activity (assay: Antioxidant activity assessed as DPPH free radical scavenging activity at 60 ug/mL after 20 min by UV-Vis spectrophotometric analysis). Settings: not given.
Type: functional
In short: as §1

| Structure (SMILES) | Activity [%] |
| --- | --- |
| O=[N+]([O-])c1cccc(C2CC(c3ccc(F)cc3)=Cc3n[nH]c(O)c32)c1 (configuration not stated) | 86.4 |
| COc1ccc(C2=Cc3n[nH]c(O)c3C(c3ccc(OC)c(OC)c3)C2)cc1 (configuration not stated) | 85.8 |

The compounds below were run on Radical scavenging activity (assay: Antioxidant activity assessed as DPPH free radical scavenging activity at 20 ug/mL after 20 min by UV-Vis spectrophotometric analysis). Settings: not given.
Type: functional
In short: as §1

| Structure (SMILES) | Activity [%] |
| --- | --- |
| O=[N+]([O-])c1cccc(C2CC(c3ccc(F)cc3)=Cc3n[nH]c(O)c32)c1 (configuration not stated) | 35.9 |
| COc1ccc(C2=Cc3n[nH]c(O)c3C(c3ccc(OC)c(OC)c3)C2)cc1 (configuration not stated) | 29.2 |

The compounds below were run on Bacillus thuringiensis (assay: Antibacterial activity against Bacillus thuringiensis MTCC 6941 assessed as growth inhibition at 100 ug/disk after 24 hr by disk diffusion method). Settings: MTCC 6941, 24 h, read-out: DIZ.
Type: functional
In short: as §2

| Structure (SMILES) | zone of inhibition at 100 µg/disc [mm] |
| --- | --- |
| O=[N+]([O-])c1cccc(C2CC(c3ccc(F)cc3)=Cc3n[nH]c(O)c32)c1 (configuration not stated) | 0 |
| COc1ccc(C2=Cc3n[nH]c(O)c3C(c3ccc(OC)c(OC)c3)C2)cc1 (configuration not stated) | 0 |

These compounds were tested on Pseudomonas aeruginosa (assay: Antibacterial activity against Pseudomonas aeruginosa MTCC 2581 assessed as growth inhibition at 100 ug/disk after 24 hr by disk diffusion method). Settings: MTCC 2581, 24 h, read-out: DIZ.
Type: functional
In short: as §2

| Structure (SMILES) | zone of inhibition at 100 µg/disc [mm] |
| --- | --- |
| O=[N+]([O-])c1cccc(C2CC(c3ccc(F)cc3)=Cc3n[nH]c(O)c32)c1 (configuration not stated) | 0 |
| COc1ccc(C2=Cc3n[nH]c(O)c3C(c3ccc(OC)c(OC)c3)C2)cc1 (configuration not stated) | 0 |

Each compound was assayed on Radical scavenging activity (assay: Antioxidant activity assessed as DPPH free radical scavenging activity at 300 ug/mL after 20 min by UV-Vis spectrophotometric analysis). Settings: not given.
Type: functional
In short: as §1

| Structure (SMILES) | Activity [%] |
| --- | --- |
| O=[N+]([O-])c1cccc(C2CC(c3ccc(F)cc3)=Cc3n[nH]c(O)c32)c1 (configuration not stated) | 90.5 |
| COc1ccc(C2=Cc3n[nH]c(O)c3C(c3ccc(OC)c(OC)c3)C2)cc1 (configuration not stated) | 90.4 |

Each compound was assayed on Radical scavenging activity (assay: Antioxidant activity assessed as DPPH free radical scavenging activity at 200 ug/mL after 20 min by UV-Vis spectrophotometric analysis). Settings: not given.
Type: functional
In short: as §1

| Structure (SMILES) | Activity [%] |
| --- | --- |
| O=[N+]([O-])c1cccc(C2CC(c3ccc(F)cc3)=Cc3n[nH]c(O)c32)c1 (configuration not stated) | 92.3 |
| COc1ccc(C2=Cc3n[nH]c(O)c3C(c3ccc(OC)c(OC)c3)C2)cc1 (configuration not stated) | 92.1 |

These compounds were tested on Klebsiella pneumoniae (assay: Antibacterial activity against Klebsiella pneumoniae MTCC 7028 assessed as growth inhibition at 100 ug/disk after 24 hr by disk diffusion method). Settings: MTCC 7028, 24 h, read-out: DIZ.
Type: functional
In short: as §2

| Structure (SMILES) | zone of inhibition at 100 µg/disc [mm] |
| --- | --- |
| O=[N+]([O-])c1cccc(C2CC(c3ccc(F)cc3)=Cc3n[nH]c(O)c32)c1 (configuration not stated) | 0 |
| COc1ccc(C2=Cc3n[nH]c(O)c3C(c3ccc(OC)c(OC)c3)C2)cc1 (configuration not stated) | 0 |

These compounds were tested on Radical scavenging activity (assay: Antioxidant activity assessed as DPPH free radical scavenging activity after 20 min by UV-Vis spectrophotometric analysis). Settings: not given.
Type: functional
Design: concentration or dose not given beside the values
In short: as §1

| Structure (SMILES) | Activity [%] | IC50 [µg/mL] |
| --- | --- | --- |
| O=[N+]([O-])c1cccc(C2CC(c3ccc(F)cc3)=Cc3n[nH]c(O)c32)c1 (configuration not stated) | 67.9 | 19.81 (≈ 56.4 µM) |
| COc1ccc(C2=Cc3n[nH]c(O)c3C(c3ccc(OC)c(OC)c3)C2)cc1 (configuration not stated) | 65.3 | 23.94 (≈ 63.3 µM) |

What follows are compounds tested on Radical scavenging activity (assay: Antioxidant activity assessed as DPPH free radical scavenging activity at 10 ug/mL after 20 min by UV-Vis spectrophotometric analysis). Settings: not given.
Type: functional
In short: as §1

| Structure (SMILES) | Activity [%] |
| --- | --- |
| O=[N+]([O-])c1cccc(C2CC(c3ccc(F)cc3)=Cc3n[nH]c(O)c32)c1 (configuration not stated) | 22.6 |
| COc1ccc(C2=Cc3n[nH]c(O)c3C(c3ccc(OC)c(OC)c3)C2)cc1 (configuration not stated) | 17.7 |

These compounds were tested on Athelia rolfsii (assay: Antifungal activity against Athelia rolfsii ITCC 6181 by food poisoning method). Settings: Agroathelia rolfsii.
Type: functional
In short: (§3)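 Poisoned food technique on PDA at several concentrations. A 5 mm mycelial plug from the growing edge of a 2-week-old colony was placed inoculum-side down at the plate centre. Plates incubated at 27 °C until control growth was nearly complete. Colony diameter measured, percent inhibition calculated against control, LC50 derived. Four replicates per treatment.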

| Structure (SMILES) | LC50 [µg/mL] |
| --- | --- |
| O=[N+]([O-])c1cccc(C2CC(c3ccc(F)cc3)=Cc3n[nH]c(O)c32)c1 (configuration not stated) | 796 (≈ 2270 µM) |
| COc1ccc(C2=Cc3n[nH]c(O)c3C(c3ccc(OC)c(OC)c3)C2)cc1 (configuration not stated) | 1240 (≈ 3280 µM) |

What follows are compounds tested on Bacillus pumilus (assay: Antibacterial activity against Bacillus pumilus MTCC 2466 assessed as growth inhibition at 100 ug/disk after 24 hr by disk diffusion method). Settings: MTCC 2466, 24 h, read-out: DIZ.
Type: functional
In short: as §2

| Structure (SMILES) | zone of inhibition at 100 µg/disc [mm] |
| --- | --- |
| O=[N+]([O-])c1cccc(C2CC(c3ccc(F)cc3)=Cc3n[nH]c(O)c32)c1 (configuration not stated) | 0 |
| COc1ccc(C2=Cc3n[nH]c(O)c3C(c3ccc(OC)c(OC)c3)C2)cc1 (configuration not stated) | 0 |

Each compound was assayed on Xanthomonas oryzae (assay: Antibacterial activity against Xanthomonas oryzae ITCC B-47 assessed as as growth inhibition at 100 ug/disk after 24 hr by disk diffusion method). Settings: ITCC B-47, 24 h, read-out: DIZ.
Type: functional

| Structure (SMILES) | zone of inhibition at 100 µg/disc [mm] |
| --- | --- |
| O=[N+]([O-])c1cccc(C2CC(c3ccc(F)cc3)=Cc3n[nH]c(O)c32)c1 (configuration not stated) | 0 |
| COc1ccc(C2=Cc3n[nH]c(O)c3C(c3ccc(OC)c(OC)c3)C2)cc1 (configuration not stated) | 0 |

These compounds were tested on Radical scavenging activity (assay: Antioxidant activity assessed as DPPH free radical scavenging activity at 80 ug/mL after 20 min by UV-Vis spectrophotometric analysis). Settings: not given.
Type: functional
In short: as §1

| Structure (SMILES) | Activity [%] |
| --- | --- |
| O=[N+]([O-])c1cccc(C2CC(c3ccc(F)cc3)=Cc3n[nH]c(O)c32)c1 (configuration not stated) | 90.1 |
| COc1ccc(C2=Cc3n[nH]c(O)c3C(c3ccc(OC)c(OC)c3)C2)cc1 (configuration not stated) | 90 |

Each compound was assayed on Rhizoctonia solani (assay: Antifungal activity against Rhizoctonia solani ITCC 5563 by food poisoning method). Settings: not given.
Type: functional
In short: as §3

| Structure (SMILES) | LC50 [µg/mL] |
| --- | --- |
| O=[N+]([O-])c1cccc(C2CC(c3ccc(F)cc3)=Cc3n[nH]c(O)c32)c1 (configuration not stated) | 528 (≈ 1500 µM) |
| COc1ccc(C2=Cc3n[nH]c(O)c3C(c3ccc(OC)c(OC)c3)C2)cc1 (configuration not stated) | 1030 (≈ 2730 µM) |

Each compound was assayed on Staphylococcus aureus (assay: Antibacterial activity against Staphylococcus aureus MTCC 3160 assessed as growth inhibition at 100 ug/disk after 24 hr by disk diffusion method). Settings: MTCC 3160, 24 h, read-out: DIZ.
Type: functional
In short: as §2

| Structure (SMILES) | zone of inhibition at 100 µg/disc [mm] |
| --- | --- |
| O=[N+]([O-])c1cccc(C2CC(c3ccc(F)cc3)=Cc3n[nH]c(O)c32)c1 (configuration not stated) | 0 |
| COc1ccc(C2=Cc3n[nH]c(O)c3C(c3ccc(OC)c(OC)c3)C2)cc1 (configuration not stated) | 0 |
